Source: PubChem BioAssay
Most compounds without a hit are left out; they make up all but 1.9% or so of the library.
ASAP1 GAP inh = ASAP1 ArfGAP inhibition; Q9ULH1; ASAP1-stimulated ARF1 GTP hydrolysis, GDP FP detection; inhibition, % at 16.5 µM; hit rate 0.19% among 360,000; in the data active = inhibition above about 25%;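 note: 0% = vehicle with enzyme and substrate and 100% = no enzyme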
PLC-beta3 inh = blocks human PLC-beta3 enzyme activity | Q01970 | Purified PLC-beta3, fluorogenic substrate, fluorescence | inhibition, % at 12.2 µM | hit rate 0.18% among 370,000;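 note: 0% = median of compound wells on plate and 100% = full blocker control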
PLC-gamma1 inh = blocks human PLC-gamma1 enzyme activity | P19174 | purified PLC-gamma1, fluorogenic substrate, fluorescence | inhibition, % at 12.2 µM | hit rate 0.84% among 370,000 | AID 720700; in the data active = inhibition above about 9.5%
ARFGAP1 inhibitor = inhibitors of rat ARFGAP1. Arfgap1-stimulated ARF1 GTP hydrolysis, GDP FP detection. inhibition, % at 16.5 µM. hit rate 0.26% among 360,000. AID 651572;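 active = inhibition above a per-plate limit, mean inhibition of low control wells plus 3 SD, cut at about 25% in these data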;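 note: 0% = DMSO wells with enzyme and 100% = wells lacking Arfgap1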
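Material – truncated rat Arfgap1 GAP domain · Buffer or medium – HEPES-based buffer, pH 7.5 · Reagent – human ARF1(Δ1-17)-GTP substrate · Dosing – 16.5 µM single point, 1.26% DMSO · Schedule – GTP hydrolysis reaction 2 h at 25 °C · Technique – GDP detection by fluorescence polarization · Benchmarks – No-Arfgap1 wells (100%) versus DMSO full-reaction wells (0%) · Repeats – single replicate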
HGIII-sPLA2 inh = Inhibits HGIII-sPLA2 liposome hydrolysis, primary screen; QFRET BODIPY PC-A2 liposome hydrolysis, fluorescence; Q9NZ20; hit rate 0.56% among 370,000; inhibition, % at 12.2 µM;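 active = inhibition above mean plus 3 SD of compounds lying within the high and low control bounds, cut at about 19% in these data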;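 note: 0% = median of test compound wells and 100% = no enzyme DMSO wells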
Target sequence (Q9NZ20 whole entry, looked up): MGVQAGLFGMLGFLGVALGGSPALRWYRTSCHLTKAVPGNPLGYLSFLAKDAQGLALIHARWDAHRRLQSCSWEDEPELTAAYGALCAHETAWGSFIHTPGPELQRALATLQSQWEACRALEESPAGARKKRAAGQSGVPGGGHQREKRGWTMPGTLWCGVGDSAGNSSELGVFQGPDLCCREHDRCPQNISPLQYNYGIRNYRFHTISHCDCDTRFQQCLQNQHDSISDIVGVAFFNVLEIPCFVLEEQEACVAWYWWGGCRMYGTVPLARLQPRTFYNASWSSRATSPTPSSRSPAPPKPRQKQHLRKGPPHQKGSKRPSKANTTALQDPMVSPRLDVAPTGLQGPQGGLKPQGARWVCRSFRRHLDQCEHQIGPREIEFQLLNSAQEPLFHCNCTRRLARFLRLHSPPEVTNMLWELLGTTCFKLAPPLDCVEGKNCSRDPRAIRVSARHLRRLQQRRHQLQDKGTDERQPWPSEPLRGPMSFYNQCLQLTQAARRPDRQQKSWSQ
PLCgamma1 ctr = PLC-gamma1 inhibition, counter-screen for PLC-beta3 hits. purified PLC-gamma1, fluorogenic substrate, fluorescence. AID 743258. hit rate 3.1% among 3,300. inhibition, % at 12.3 µM. shares compounds with PLC-gamma1 inh; in the data active = inhibition above about 9.5%
PLCbeta3 conf = human PLC-beta3 inhibition, confirmation | shares compounds with PLC-gamma1 inh | purified PLC-beta3, fluorogenic substrate fluorescence | inhibition, % at 12.3 µM | hit rate 1% among 3,300 | AID 743261
* = called active by the depositor. Cut-off read from the data, not from the text of the source, unless noted: active = inhibition above about 11%; inactive = the rest.

CS(=O)(=O)N1CCN(c2ccccc2NC(=S)NC(=O)c2ccccc2[N+](=O)[O-])CC1 was read as ASAP1 GAP inh -1, PLC-beta3 inh 8, PLC-gamma1 inh 9.9*, ARFGAP1 inhibitor 15, HGIII-sPLA2 inh 11, PLCgamma1 ctr -2 and PLCbeta3 conf -1.
For O=C(c1ccccc1)N1CCN(C2CCCCCC2)CC1 the results were ASAP1 GAP inh 7, PLC-beta3 inh 4, PLC-gamma1 inh 14*, ARFGAP1 inhibitor -3, HGIII-sPLA2 inh 5, PLCgamma1 ctr -2 and PLCbeta3 conf 2.
For COc1ccc(OC)c(S(=O)(=O)N2CCN3CCCC3C2)c1 (stereo not given) the results were ASAP1 GAP inh -8, PLC-beta3 inh -4, PLC-gamma1 inh -3, ARFGAP1 inhibitor -11 and HGIII-sPLA2 inh 0.
O=C(NCCC(c1ccccc1)c1ccccc1)c1ccc(Br)o1 was read as ASAP1 GAP inh 2, PLC-beta3 inh 3, PLC-gamma1 inh 1, ARFGAP1 inhibitor -10 and HGIII-sPLA2 inh -11.
Screening O=C(NC1(C(F)(F)F)N=C2SCCN2C1=O)c1ccccc1 (stereo not given) returned ASAP1 GAP inh 4, PLC-beta3 inh 3, PLC-gamma1 inh 6, ARFGAP1 inhibitor 14 and HGIII-sPLA2 inh -1.
Screening O=C(NCCc1c[nH]c2ccccc12)OCc1cn(Cc2ccc(F)cc2F)nn1 returned PLC-beta3 inh 0, PLC-gamma1 inh 2 and HGIII-sPLA2 inh -70.
`CCOC(=O)c1ccc(NC(=S)N2CCN(C)CC2)cc1` gave ASAP1 GAP inh 5, PLC-beta3 inh -4, PLC-gamma1 inh 0, ARFGAP1 inhibitor -3 and HGIII-sPLA2 inh 6.
Screening COc1ccc(OCc2nnc(SCC(=O)NC3CC4CCC3C4)o2)cc1 (stereo not given) returned ASAP1 GAP inh -15, PLC-beta3 inh 0, PLC-gamma1 inh -2, ARFGAP1 inhibitor -1 and HGIII-sPLA2 inh -2.
Screening O=S(=O)(NNc1ncc(C(F)(F)F)cc1Cl)c1ccccc1 returned ASAP1 GAP inh -1, PLC-beta3 inh -4, PLC-gamma1 inh 1, ARFGAP1 inhibitor -8 and HGIII-sPLA2 inh 6.
CN(C)c1ccc(P(=O)(Nc2ccccc2)N2CCOCC2)c(NC(=O)c2cccs2)c1 (stereo not given) was read as ASAP1 GAP inh 9, PLC-beta3 inh 3, PLC-gamma1 inh -3, ARFGAP1 inhibitor 2 and HGIII-sPLA2 inh -7.
For CC1CCCN(C(=O)c2ccc(NS(=O)(=O)c3cccc([N+](=O)[O-])c3)cc2)C1 (stereo not given) the results were ASAP1 GAP inh -2, PLC-beta3 inh -3, PLC-gamma1 inh 16*, ARFGAP1 inhibitor 5, HGIII-sPLA2 inh -14, PLCgamma1 ctr -7 and PLCbeta3 conf -2.
`O=C(CCn1nnc(-c2cccs2)n1)N1CCOCC1` gave PLC-beta3 inh -2, PLC-gamma1 inh -1 and HGIII-sPLA2 inh 16.
`Cc1ccc(Nc2n[nH]c(C)c2[N+](=O)[O-])c(C)c1` gave ASAP1 GAP inh 0, PLC-beta3 inh 2, PLC-gamma1 inh 9.6*, ARFGAP1 inhibitor 11, HGIII-sPLA2 inh -7, PLCgamma1 ctr -3 and PLCbeta3 conf -1.
For CSCCC(NS(=O)(=O)c1ccc(Cl)cc1)C(=O)OCC(=O)c1ccc(F)cc1 (stereo not given) the results were ASAP1 GAP inh -9, PLC-beta3 inh 12*, PLC-gamma1 inh 5, ARFGAP1 inhibitor -12, HGIII-sPLA2 inh -51, PLCgamma1 ctr -2 and PLCbeta3 conf -1.
Screening c1ccc2c(c1)N=C(N1CCN(Cc3ccc4c(c3)OCO4)CC1)c1ccccc1S2 returned PLC-beta3 inh 2, PLC-gamma1 inh 1 and HGIII-sPLA2 inh -7.
Screening CCC(=O)c1ccc(OCc2ccccc2)c(OC)c1 returned ASAP1 GAP inh 8, PLC-beta3 inh 1, PLC-gamma1 inh 1, ARFGAP1 inhibitor -1 and HGIII-sPLA2 inh 8.
